Measurements taken from ChEMBL document CHEMBL4219021, “Discovery of a Small-Molecule Degrader of Bromodomain and Extra-Terminal (BET) Proteins with Picomolar Cellular Potencies and Capable of Achieving Tumor Regression” (J Med Chem, 2018).
pIC50, pKi: −log10 of the molar value. Calls of active or inactive are those of the source. No cut-off for these calls is given here.

Columns and labels:
[1] = tested on: MOLM-13; experiment: Cytotoxicity against human MOLM13 cells assessed as cell growth inhibition after 4 days by WST-8 assay; format: functional, cell-based; details: MOLM-13, 96 h
[2] = tested on: RS4-11; experiment: Cytotoxicity against human RS4:11 cells assessed as cell growth inhibition after 4 days by WST-8 assay; format: functional, cell-based; details: RS4-11, 96 h
[3] = target: T1, Bromodomain-containing protein 2 (Homo sapiens, UniProt P25440); experiment: Inhibition of FAM-labeled ZBA248 binding to recombinant N-terminal His6-tagged BRD2 bromodomain 1 (72 to 205 residues) (unknown origin) expressed in Escherichia coli Rosetta2 DE3 after 30 mins by fluorescence polarization assay
T1 sequence (P25440 whole entry, the tested form may be a part): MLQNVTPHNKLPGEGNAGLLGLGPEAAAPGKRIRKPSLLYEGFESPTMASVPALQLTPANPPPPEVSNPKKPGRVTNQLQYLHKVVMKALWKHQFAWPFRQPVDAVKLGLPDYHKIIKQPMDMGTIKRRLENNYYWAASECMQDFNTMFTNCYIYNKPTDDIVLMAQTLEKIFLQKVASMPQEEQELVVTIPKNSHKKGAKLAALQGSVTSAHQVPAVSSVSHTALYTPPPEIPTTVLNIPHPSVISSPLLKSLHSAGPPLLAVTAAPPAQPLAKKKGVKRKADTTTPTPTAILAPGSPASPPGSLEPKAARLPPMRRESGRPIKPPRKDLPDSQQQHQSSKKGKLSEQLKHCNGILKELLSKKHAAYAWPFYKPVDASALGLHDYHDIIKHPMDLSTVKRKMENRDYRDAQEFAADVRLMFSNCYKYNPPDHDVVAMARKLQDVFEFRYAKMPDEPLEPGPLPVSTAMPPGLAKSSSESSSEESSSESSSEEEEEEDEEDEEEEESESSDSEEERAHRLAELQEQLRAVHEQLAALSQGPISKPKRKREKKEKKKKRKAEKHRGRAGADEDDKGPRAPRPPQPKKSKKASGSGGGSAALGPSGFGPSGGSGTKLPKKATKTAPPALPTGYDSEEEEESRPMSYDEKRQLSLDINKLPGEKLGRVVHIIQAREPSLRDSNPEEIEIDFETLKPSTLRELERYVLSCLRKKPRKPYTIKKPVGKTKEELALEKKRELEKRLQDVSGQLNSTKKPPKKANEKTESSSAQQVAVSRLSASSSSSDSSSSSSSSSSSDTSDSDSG

[4] = target: T2, Bromodomain-containing protein 3 (Homo sapiens, UniProt Q15059); experiment: Inhibition of FAM-labeled ZBA248 binding to recombinant N-terminal His6-tagged BRD3 bromodomain 1 (24 to 144 residues) (unknown origin) expressed in Escherichia coli Rosetta2 DE3 after 30 mins by fluorescence polarization assay
T2 sequence (Q15059 whole entry, the tested form may be a part): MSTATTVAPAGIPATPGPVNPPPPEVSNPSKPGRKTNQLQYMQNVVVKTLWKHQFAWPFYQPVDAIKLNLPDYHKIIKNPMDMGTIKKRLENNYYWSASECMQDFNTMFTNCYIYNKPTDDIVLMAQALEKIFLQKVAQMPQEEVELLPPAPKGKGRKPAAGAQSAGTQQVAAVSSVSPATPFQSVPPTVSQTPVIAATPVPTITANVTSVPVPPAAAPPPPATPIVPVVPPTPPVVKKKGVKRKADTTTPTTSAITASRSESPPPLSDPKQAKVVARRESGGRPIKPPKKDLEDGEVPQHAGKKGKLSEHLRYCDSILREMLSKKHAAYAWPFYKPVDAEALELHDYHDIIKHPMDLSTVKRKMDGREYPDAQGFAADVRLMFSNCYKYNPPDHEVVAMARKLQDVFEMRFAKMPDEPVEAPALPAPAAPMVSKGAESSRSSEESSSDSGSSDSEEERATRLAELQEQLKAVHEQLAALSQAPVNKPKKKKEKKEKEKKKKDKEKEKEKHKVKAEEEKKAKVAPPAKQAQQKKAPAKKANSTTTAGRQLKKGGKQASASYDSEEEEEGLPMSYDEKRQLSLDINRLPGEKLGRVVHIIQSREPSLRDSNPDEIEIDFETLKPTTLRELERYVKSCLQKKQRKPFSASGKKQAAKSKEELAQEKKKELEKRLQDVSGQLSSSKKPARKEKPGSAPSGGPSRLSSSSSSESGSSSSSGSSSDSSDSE

[5] = target: T3, Bromodomain-containing protein 4 (Homo sapiens, UniProt O60885); experiment: Inhibition of FAM-labeled ZBA248 binding to recombinant N-terminal His6-tagged BRD4 bromodomain 1 (44 to 168 residues) (unknown origin) expressed in Escherichia coli Rosetta2 DE3 after 30 mins by fluorescence polarization assay
[6] = target: T2, Bromodomain-containing protein 3; experiment: Inhibition of FAM-labeled ZBA248 binding to recombinant N-terminal His6-tagged BRD3 bromodomain 2 (306 to 417residues) (unknown origin) expressed in Escherichia coli Rosetta2 DE3 after 30 mins by fluorescence polarization assay
[7] = target: T1, Bromodomain-containing protein 2; experiment: Inhibition of FAM-labeled ZBA248 binding to recombinant N-terminal His6-tagged BRD2 bromodomain 2 (349 to 460 residues) (unknown origin) expressed in Escherichia coli Rosetta2 DE3 after 30 mins by fluorescence polarization assay
[8] = target: T3, Bromodomain-containing protein 4; experiment: Inhibition of FAM-labeled ZBA248 binding to recombinant N-terminal His6-tagged BRD4 bromodomain 2 (333 to 460 residues) (unknown origin) expressed in Escherichia coli Rosetta2 DE3 after 30 mins by fluorescence polarization assay
[9] = target: T4, Protein cereblon/Bromodomain-containing protein 3/Cullin-4A (Homo sapiens) (UniProt Q15059+Q96SW2+Q13619); experiment: Induction of cereblon/cullin 4A-mediated BRD3 degradation in human RS4:11 cells at 30 to 300 nM after 3 hrs by Western blot method; format: cell-based
T4 sequence (Q13619 whole entry, looked up): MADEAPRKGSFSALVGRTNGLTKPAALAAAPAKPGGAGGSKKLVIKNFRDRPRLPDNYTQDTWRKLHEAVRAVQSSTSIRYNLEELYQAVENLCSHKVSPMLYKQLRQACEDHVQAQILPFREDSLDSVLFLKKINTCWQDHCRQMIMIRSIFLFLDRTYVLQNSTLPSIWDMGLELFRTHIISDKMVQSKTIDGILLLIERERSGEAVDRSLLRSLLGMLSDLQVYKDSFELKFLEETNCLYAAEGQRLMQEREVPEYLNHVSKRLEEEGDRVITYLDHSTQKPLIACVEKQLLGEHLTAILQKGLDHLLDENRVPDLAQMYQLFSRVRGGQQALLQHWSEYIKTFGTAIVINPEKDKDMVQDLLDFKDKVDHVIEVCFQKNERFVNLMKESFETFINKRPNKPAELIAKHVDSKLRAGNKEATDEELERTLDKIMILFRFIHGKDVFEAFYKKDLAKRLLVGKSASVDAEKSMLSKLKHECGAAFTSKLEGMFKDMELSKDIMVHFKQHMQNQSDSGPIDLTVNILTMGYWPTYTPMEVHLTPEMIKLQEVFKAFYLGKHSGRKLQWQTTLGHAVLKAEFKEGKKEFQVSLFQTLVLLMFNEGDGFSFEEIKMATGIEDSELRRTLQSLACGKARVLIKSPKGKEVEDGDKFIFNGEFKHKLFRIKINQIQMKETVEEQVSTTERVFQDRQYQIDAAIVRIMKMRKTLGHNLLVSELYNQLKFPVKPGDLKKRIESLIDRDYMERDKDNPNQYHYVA
T4 sequence (Q15059 whole entry, looked up): as the sequence (Q15059 whole entry, the tested form may be a part) above
T4 sequence (Q96SW2 whole entry, looked up): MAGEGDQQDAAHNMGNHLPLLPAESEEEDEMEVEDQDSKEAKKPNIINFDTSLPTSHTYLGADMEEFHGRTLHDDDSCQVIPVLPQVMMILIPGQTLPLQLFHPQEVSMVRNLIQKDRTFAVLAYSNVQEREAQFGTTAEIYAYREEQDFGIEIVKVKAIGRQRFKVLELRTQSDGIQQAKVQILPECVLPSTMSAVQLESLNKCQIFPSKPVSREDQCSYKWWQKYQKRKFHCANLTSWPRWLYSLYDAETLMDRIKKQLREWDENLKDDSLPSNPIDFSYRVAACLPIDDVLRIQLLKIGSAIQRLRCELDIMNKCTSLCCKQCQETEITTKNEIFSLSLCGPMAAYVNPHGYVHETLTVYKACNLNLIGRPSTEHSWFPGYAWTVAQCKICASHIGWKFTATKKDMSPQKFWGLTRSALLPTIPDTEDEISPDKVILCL
In short: (§1)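 Western blot of RS4;11 cells (2 × 10⁶ cells/well) in RPMI 1640 with 10% FBS, 37 °C, 5% CO₂, used within three months of thawing. Compound exposure was 3 h or 24 h at the indicated concentrations. Cells were lysed in RIPA with protease inhibitors, and BRD2, BRD3 and BRD4 were detected with specific antibodies, with GAPDH as loading control.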

[10] = target: T5, Protein cereblon/Bromodomain-containing protein 4/Cullin-4A (Homo sapiens) (UniProt O60885+Q96SW2+Q13619); experiment: Induction of cereblon/cullin 4A-mediated BRD4 degradation in human RS4:11 cells at 30 to 300 nM after 3 hrs by Western blot method; format: cell-based; in short: as §1
[11] = target: T6, Protein cereblon/Bromodomain-containing protein 2/Cullin-4A (Homo sapiens) (UniProt P25440+Q96SW2+Q13619); experiment: Induction of cereblon/cullin 4A-mediated BRD2 degradation in human RS4:11 cells at 30 to 300 nM after 3 hrs by Western blot method; format: cell-based
T6 sequence (P25440 whole entry, looked up): as the sequence (P25440 whole entry, the tested form may be a part) above
T6 sequence (Q13619 whole entry, looked up): as the sequence (Q13619 whole entry, looked up) above
T6 sequence (Q96SW2 whole entry, looked up): as the sequence (Q96SW2 whole entry, looked up) above
In short: (§2)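 RS4;11 cells (2 × 10⁶/well) treated for 3 h at the indicated concentrations. Lysed in RIPA with protease inhibitors and immunoblotted for BRD2, BRD3 and BRD4 with specific antibodies.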

[12] = target: T6, Protein cereblon/Bromodomain-containing protein 2/Cullin-4A (Homo sapiens); experiment: Induction of cereblon/cullin 4A-mediated BRD2 degradation in human RS4:11 cells after 3 hrs by Western blot method; format: cell-based; in short: as §2
[13] = target: T5, Protein cereblon/Bromodomain-containing protein 4/Cullin-4A (Homo sapiens); experiment: Induction of cereblon/cullin 4A-mediated BRD4 degradation in human RS4:11 cells after 3 hrs by Western blot method; format: cell-based; in short: as §1
[14] = target: T4, Protein cereblon/Bromodomain-containing protein 3/Cullin-4A (Homo sapiens); experiment: Induction of cereblon/cullin 4A-mediated BRD3 degradation in human RS4:11 cells after 3 hrs by Western blot method; format: cell-based; in short: as §2
[15] = target: T6, Protein cereblon/Bromodomain-containing protein 2/Cullin-4A (Homo sapiens); experiment: Induction of cereblon/cullin 4A-mediated BRD2 degradation in human MOLM13 cells after 3 hrs by Western blot method; format: cell-based
[16] = target: T5, Protein cereblon/Bromodomain-containing protein 4/Cullin-4A (Homo sapiens); experiment: Induction of cereblon/cullin 4A-mediated BRD4 degradation in human MOLM13 cells after 3 hrs by Western blot method; format: cell-based
[17] = target: T4, Protein cereblon/Bromodomain-containing protein 3/Cullin-4A (Homo sapiens); experiment: Induction of cereblon/cullin 4A-mediated BRD3 degradation in human MOLM13 cells after 3 hrs by Western blot method; format: cell-based
[18] = target: T4, Protein cereblon/Bromodomain-containing protein 3/Cullin-4A (Homo sapiens); experiment: Induction of cereblon/cullin 4A-mediated BRD3 degradation in human RS4:11 cells at 30 to 1000 nM after 3 hrs by Western blot method; format: cell-based; in short: as §1
[19] = target: T6, Protein cereblon/Bromodomain-containing protein 2/Cullin-4A (Homo sapiens); experiment: Induction of cereblon/cullin 4A-mediated BRD2 degradation in human RS4:11 cells at 30 to 1000 nM after 3 hrs by Western blot method; format: cell-based; in short: as §2
[20] = target: T5, Protein cereblon/Bromodomain-containing protein 4/Cullin-4A (Homo sapiens); experiment: Induction of cereblon/cullin 4A-mediated BRD4 degradation in human RS4:11 cells at 30 to 1000 nM after 3 hrs by Western blot method; format: cell-based; in short: as §1
[21] = target: T4, Protein cereblon/Bromodomain-containing protein 3/Cullin-4A (Homo sapiens); experiment: Induction of cereblon/cullin 4A-mediated BRD3 degradation in human RS4:11 cells at 3 to 10 nM after 3 hrs by Western blot method; format: cell-based; in short: as §1
[22] = target: T5, Protein cereblon/Bromodomain-containing protein 4/Cullin-4A (Homo sapiens); experiment: Induction of cereblon/cullin 4A-mediated BRD4 degradation in human RS4:11 cells at 3 to 10 nM after 3 hrs by Western blot method; format: cell-based; in short: as §1
[23] = target: T6, Protein cereblon/Bromodomain-containing protein 2/Cullin-4A (Homo sapiens); experiment: Induction of cereblon/cullin 4A-mediated BRD2 degradation in human RS4:11 cells at 3 to 10 nM after 3 hrs by Western blot method; format: cell-based; in short: as §2
[24] = target: T6, Protein cereblon/Bromodomain-containing protein 2/Cullin-4A (Homo sapiens); experiment: Induction of cereblon/cullin 4A-mediated BRD2 degradation in human RS4:11 cells at 3 to 30 nM after 3 hrs by Western blot method; format: cell-based; in short: as §2
[25] = target: T4, Protein cereblon/Bromodomain-containing protein 3/Cullin-4A (Homo sapiens); experiment: Induction of cereblon/cullin 4A-mediated BRD3 degradation in human RS4:11 cells at 3 to 30 nM after 3 hrs by Western blot method; format: cell-based; in short: as §1

## CCn1nc(C2CC2)cc1Nc1nc(C(=O)NCCCNc2cccc3c2C(=O)N(C2CCC(=O)NC2=O)C3=O)nc2[nH]c3cc(-c4c(C)noc4C)c(OC)cc3c12 (stereo not given)
[1]
  pIC50: 8.02
[2]
  pIC50: 8.62

## CNC(=O)c1ncc2c(n1)[nH]c1cc(-c3c(C)noc3C)c(OC)cc12
[3]
  pIC50: 6.66
  pKi: 7.00
[4]
  pIC50: 6.53
  pKi: 7.09
[5]
  pIC50: 6.32
  pKi: 6.82
[6]
  pIC50: 6.72
  pKi: 7.37
[7]
  pIC50: 6.65
  pKi: 7.24
[8]
  pIC50: 6.20
  pKi: 6.69

## CCn1nc(C2CC2)cc1Nc1nc(C(=O)NCCNc2cccc3c2C(=O)N(C2CCC(=O)NC2=O)C3=O)nc2[nH]c3cc(-c4c(C)noc4C)c(OC)cc3c12 (stereo not given)
[1]
  pIC50: 7.16
[2]
  pIC50: 8.32

## Cc1sc2c(c1C)C(c1ccc(Cl)cc1)=N[C@@H](CC(=O)NCCCCNC(=O)COc1cccc3c1C(=O)N(C1CCC(=O)NC1=O)C3=O)c1nnc(C)n1-2 (stereo not given in full)
[9]
  Activity: Active
[1]
  pIC50: 6.18
[10]
  Activity: Active
[11]
  Activity: Active

## CCn1nc(C2CC2)cc1Nc1nc(C(=O)NCCCCCCNc2cccc3c2C(=O)N(C2CCC(=O)NC2=O)C3=O)nc2[nH]c3cc(-c4c(C)noc4C)c(OC)cc3c12 (stereo not given)
[1]
  pIC50: 8.43
[2]
  pIC50: 9.20

## COc1cc2c(cc1-c1c(C)noc1C)[nH]c1nc(C(=O)NCCCCCc3cccc4c3CN(C3CCC(=O)NC3=O)C4=O)ncc12 (stereo not given)
[1]
  pIC50: < 6.00
[2]
  pIC50: < 6.00

## CCn1nc(C2CC2)cc1Nc1nc(C(=O)NCCCCCCc2cccc3c2CN(C2CCC(=O)NC2=O)C3=O)nc2[nH]c3cc(-c4c(C)noc4C)c(OC)cc3c12 (stereo not given)
[12]
  Activity: Dose-dependent effect
[13]
  Activity: Dose-dependent effect
[1]
  pIC50: 9.00
[2]
  pIC50: 10.43
[14]
  Activity: Dose-dependent effect

## CCn1nc(C2CC2)cc1Nc1nc(C(=O)NCCOCCCc2cccc3c2C(=O)N(C2CCC(=O)NC2=O)C3=O)nc2[nH]c3cc(-c4c(C)noc4C)c(OC)cc3c12 (stereo not given)
[1]
  pIC50: 8.23
[2]
  pIC50: 9.38

## CCn1nc(C2CC2)cc1Nc1nc(C(=O)NCCCc2cccc3c2CN(C2CCC(=O)NC2=O)C3=O)nc2[nH]c3cc(-c4c(C)noc4C)c(OC)cc3c12 (stereo not given)
[12]
  Activity: Dose-dependent effect
[13]
  Activity: Dose-dependent effect
[1]
  pIC50: 7.14
[2]
  pIC50: 8.02
[14]
  Activity: Dose-dependent effect

## CCn1nc(C2CC2)cc1Nc1nc(C(=O)NCCCCNC(=O)CNc2cccc3c2C(=O)N(C2CCC(=O)NC2=O)C3=O)nc2[nH]c3cc(-c4c(C)noc4C)c(OC)cc3c12 (stereo not given)
[1]
  pIC50: 7.70
[2]
  pIC50: 8.60

## CCn1nc(C2CC2)cc1Nc1nc(C(=O)NCCCCCNc2cccc3c2C(=O)N(C2CCC(=O)NC2=O)C3=O)nc2[nH]c3cc(-c4c(C)noc4C)c(OC)cc3c12 (stereo not given)
[15]
  Activity: Active
[16]
  Activity: Active
[1]
  pIC50: 8.68
[2]
  pIC50: 9.85
[17]
  Activity: Active

## CCn1nc(C2CC2)cc1Nc1nc(C(=O)NCCCCNc2cccc3c2C(=O)N(C2CCC(=O)NC2=O)C3=O)nc2[nH]c3cc(-c4c(C)noc4C)c(OC)cc3c12 (stereo not given)
[1]
  pIC50: 8.30
[2]
  pIC50: 9.35

## CCn1nc(C2CC2)cc1Nc1nc(C(=O)NCCCCc2cccc3c2CN(C2CCC(=O)NC2=O)C3=O)nc2[nH]c3cc(-c4c(C)noc4C)c(OC)cc3c12 (stereo not given)
[12]
  Activity: Dose-dependent effect
[13]
  Activity: Dose-dependent effect
[1]
  pIC50: 7.86
[2]
  pIC50: 9.01
[14]
  Activity: Dose-dependent effect

## CCn1nc(C2CC2)cc1Nc1nc(C(=O)NCCCCCc2cccc3c2C(=O)N(C2CCC(=O)NC2=O)C3=O)nc2[nH]c3cc(-c4c(C)noc4C)c(OC)cc3c12 (stereo not given)
[1]
  pIC50: 8.68
[2]
  pIC50: 9.85

## CCn1nc(C2CC2)cc1Nc1nc(C(=O)NCCCCCc2cccc3c2CN(C2CCC(=O)N(C)C2=O)C3=O)nc2[nH]c3cc(-c4c(C)noc4C)c(OC)cc3c12 (stereo not given)
[18]
  Activity: inactive
[19]
  Activity: inactive
[1]
  pIC50: 7.08
[2]
  pIC50: 7.45
[20]
  Activity: inactive

## CCn1nc(C2CC2)cc1Nc1nc(C(=O)NCCOCCCc2cccc3c2CN(C2CCC(=O)NC2=O)C3=O)nc2[nH]c3cc(-c4c(C)noc4C)c(OC)cc3c12 (stereo not given)
[1]
  pIC50: 8.27
[2]
  pIC50: 9.05

## CCn1nc(C2CC2)cc1Nc1nc(C(=O)NCCCCCCc2cccc3c2C(=O)N(C2CCC(=O)NC2=O)C3=O)nc2[nH]c3cc(-c4c(C)noc4C)c(OC)cc3c12 (stereo not given)
[1]
  pIC50: 8.60
[2]
  pIC50: 9.77

## CCn1nc(C2CC2)cc1Nc1nc(C(=O)NCCCCCCCOc2cccc3c2C(=O)N(C2CCC(=O)NC2=O)C3=O)nc2[nH]c3cc(-c4c(C)noc4C)c(OC)cc3c12 (stereo not given)
[1]
  pIC50: 8.41
[2]
  pIC50: 9.32

## CCn1nc(C2CC2)cc1Nc1nc(C(=O)NCCCCCCCNc2cccc3c2C(=O)N(C2CCC(=O)NC2=O)C3=O)nc2[nH]c3cc(-c4c(C)noc4C)c(OC)cc3c12 (stereo not given)
[15]
  Activity: Active
[16]
  Activity: Active
[1]
  pIC50: 8.92
[2]
  pIC50: 9.70
[17]
  Activity: Active

## CCn1nc(C2CC2)cc1Nc1nc(C(=O)NCCCCNC(=O)COc2cccc3c2C(=O)N(C2CCC(=O)NC2=O)C3=O)nc2[nH]c3cc(-c4c(C)noc4C)c(OC)cc3c12 (stereo not given)
[21]
  Activity: Active
[22]
  Activity: Active
[1]
  pIC50: 7.34
[2]
  pIC50: 8.37
[23]
  Activity: Active

## Cc1sc2c(c1C)C(c1ccc(Cl)cc1)=N[C@@H](CC(=O)Nc1ccc(OCCOCCOCCOCCNc3cccc4c3C(=O)N(C3CCC(=O)NC3=O)C4=O)cc1)c1nnc(C)n1-2 (stereo not given in full)
[24]
  Activity: Active
[25]
  Activity: Active
